Data as given in ChEMBL document CHEMBL1122242, “Phenylenebis(oxy)bis[2,2-dimethylpentanoic acid]s: agents that elevate high-density lipoproteins” (1983).

How the values were obtained:
Assay type in all cases: functional
[1] = species: Rattus norvegicus; test: Hypolipidemic effects(liver weight) in male rats
Procedure, shortened: (§1)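 Male rats, 10 per group, fed 7 days on chow with 10% fat (5.5% added peanut oil), 1.5% cholesterol and 0.1% cholic acid. Oral gavage on days 4-7 in 4% acacia, usually 50 mg/kg daily. Fasted overnight, killed day 8, atrial blood into EDTA. Plasma cholesterol, TG and HDL cholesterol (after MnCl2/heparin precipitation) by Autoanalyzer. % change vs controls, Student's t test.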

[2] = system: Rattus norvegicus; test: Hypolipidemic effects (low-density lipoprotein (LDL) cholesterol) in male rats;Compound was screening orally at 50 mg/Kg; procedure, shortened: as §1
[3] = system: Rattus norvegicus; test: Hypolipidemic effects (high-density lipoprotein (HDL) cholesterol) in male rats;Compound was screening orally at 50 mg/Kg; procedure, shortened: as §1
[4] = species: Rattus norvegicus; test: Hypolipidemic effects(plasma TG) in male rats; procedure, shortened: as §1
[5] = species: Rattus norvegicus; test: Hypolipidemic effects(plasma cholesterol) in male rats; procedure, shortened: as §1
[6] = system: Rattus norvegicus; test: Hypolipidemic effects (high-density lipoprotein (HDL) cholesterol) in male rats; Compound was screening orally at 50 mg/Kg; procedure, shortened: as §1
[7] = system: Rattus norvegicus; test: Hypolipidemic effects (low-density lipoprotein (LDL) cholesterol) in male rats; Compound was screening orally at 50 mg/Kg; procedure, shortened: as §1

O=C(O)C1(CCCCOc2ccc(OCCCCC3(C(=O)O)CCC3)cc2)CCC1
Change [1]: 0%
Change [2]: -32%
Change [3]: 55%
Change [4]: 0%
Change [5]: -23%

COC(=O)C(C)(C)CCCOc1ccc(OCCCC(C)(C)C(=O)OC)c(Br)c1
Change [1]: 30%
Change [3]: 728%
Change [4]: -39%
Change [5]: -45%

CC(C)(CCCOc1cc(Cl)c(OCCCC(C)(C)C(=O)O)cc1Cl)C(=O)O
Change [1]: 41%
Change [3]: 384%
Change [4]: 35%
Change [5]: -55%

COC(=O)C(C)(C)CCCOc1ccc(C=N/N=C(/N)S)c(OCCCC(C)(C)C(=O)OC)c1
Change [1]: 38%
Change [2]: -83%
Change [6]: 280%
Change [4]: -50%
Change [5]: -60%

CC(O)c1cc(OCCCC(C)(C)C(=O)O)ccc1OCCCC(C)(C)C(=O)O (centres undefined)
Change [1]: 12%
Change [2]: -70%
Change [6]: 525%
Change [4]: 0%
Change [5]: -27%

COC(=O)C(C)(C)CCCOc1ccc(OCCCC(C)(C)C(=O)OC)c(F)c1
Change [1]: 41%
Change [2]: -65%
Change [3]: 347%
Change [4]: 0%
Change [5]: -30%

CC(C)(CCOc1ccc(OCCC(C)(C)C(=O)O)c(Cl)c1)C(=O)O
Change [1]: 13%
Change [3]: 348%
Change [4]: -32%
Change [5]: -62%

COC(=O)C(C)(C)CCCOc1cccc(OCCCC(C)(C)C(=O)OC)c1N
Change [1]: 8%
Change [2]: -42%
Change [6]: 46%
Change [4]: -41%
Change [5]: -37%

CCCC(O)c1cc(OCCCC(C)(C)C(=O)O)ccc1OCCCC(C)(C)C(=O)O (centres undefined)
Change [1]: 37%
Change [2]: -45%
Change [6]: 1292%
Change [4]: 0%
Change [5]: 61%

CC(C)(CCCOc1ccc(C(=O)c2ccccc2)c(OCCCC(C)(C)C(=O)O)c1)C(=O)O
Change [1]: 11%
Change [2]: -10%
Change [6]: 169%
Change [4]: 57%
Change [5]: 0%

CC(C)(CCCOc1ccc(OCCCC(C)(C)C(=O)O)c(-c2ccc(Cl)cc2)c1)C(=O)O
Change [1]: 17%
Change [2]: -78%
Change [6]: 224%
Change [4]: -29%
Change [5]: -47%

COC(=O)C(C)(C)CCCOc1ccc(OCCCC(C)(C)C(=O)OC)c(C(=O)c2ccccc2)c1
Change [1]: 11%
Change [2]: -42%
Change [3]: 421%
Change [4]: 43%
Change [5]: 0%

CC(C)(CCCCCOc1cccc(OCCCCCC(C)(C)C(=O)O)c1)C(=O)O
Change [1]: 0%
Change [3]: 48%
Change [4]: 0%
Change [7]: -27%
Change [5]: -22%

CC(C)(CCCCOc1cccc(OCCCCC(C)(C)C(=O)O)c1)C(=O)O
Change [1]: 18%
Change [3]: 317%
Change [4]: 41%
Change [7]: -52%
Change [5]: -37%

CC(C)(CCOc1ccc(Sc2ccc(OCCC(C)(C)C(=O)O)cc2)cc1)C(=O)O
Change [1]: 0%
Change [3]: 46%
Change [4]: -32%
Change [5]: -25%

COC(=O)C(C)(C)CCCOc1cccc(OCCCC(C)(C)C(=O)OC)c1C(C)=O
Change [1]: 0%
Change [2]: -40%
Change [6]: 0%
Change [4]: 0%
Change [5]: -38%

COC(=O)C(C)(C)CCCOc1ccc(-c2ccccc2)c(OCCCC(C)(C)C(=O)OC)c1
Change [1]: 6%
Change [3]: 40%
Change [4]: 0%
Change [7]: -25%
Change [5]: 0%

CC(C)(CO)CCCCOc1ccc(OCCCCC(C)(C)CO)cc1
Change [1]: 30%
Change [2]: -54%
Change [6]: 907%
Change [4]: 0%
Change [5]: 0%

Cc1ccc(-c2cc(OCCCC(C)(C)C(=O)O)ccc2OCCCC(C)(C)C(=O)O)cc1
Change [1]: 0%
Change [2]: -42%
Change [6]: 66%
Change [4]: -27%
Change [5]: -32%

CC(C)(CCCOc1ccc(OCCCC(C)(C)C(=O)O)cc1)C(=O)O
Change [6]: 44%
Change [3]: 791%
Change [4]: 0%
Change [7]: -27%
Change [5]: -45%

COC(=O)C(C)(C)CCCSc1ccc(Oc2ccc(SCCCC(C)(C)C(=O)OC)cc2)cc1
Change [1]: 4%
Change [2]: -31%
Change [6]: 0%
Change [4]: 0%
Change [5]: -29%

COC(=O)C(C)(C)CCCOc1ccc(OCCCC(C)(C)C(=O)OC)c(/C=N/NC(N)=O)c1
Change [1]: 4%
Change [3]: 0%
Change [4]: 0%
Change [7]: -33%
Change [5]: -28%

COC(=O)C(C)(C)CCCOc1cc(OC)c(OCCCC(C)(C)C(=O)OC)cc1OC
Change [1]: 0%
Change [3]: 39%
Change [4]: 0%
Change [5]: -33%

CC(C)(CCOc1cccc(OCCC(C)(C)C(=O)O)c1)C(=O)O
Change [1]: 17%
Change [3]: 383%
Change [4]: 240%
Change [7]: -46%
Change [5]: -28%

CCC(=O)c1cc(OCCCC(C)(C)C(=O)OC)ccc1OCCCC(C)(C)C(=O)OC
Change [1]: 40%
Change [3]: 723%
Change [4]: 0%
Change [7]: -57%
Change [5]: 0%

CCCC(=O)c1cc(OCCCC(C)(C)C(=O)OC)ccc1OCCCC(C)(C)C(=O)OC
Change [1]: 34%
Change [3]: 1100%
Change [4]: 0%
Change [7]: -52%
Change [5]: 39%

CC(C)(CO)CCCOc1ccc(OCCCC(C)(C)CO)c(-c2ccccc2)c1
Change [1]: 30%
Change [6]: 1105%
Change [4]: 0%
Change [7]: -36%
Change [5]: 37%

CC(C)(CCCOc1ccc(S(=O)(=O)CCCC(C)(C)C(=O)O)cc1)C(=O)O
Change [1]: 9%
Change [6]: 93%
Change [4]: 0%
Change [7]: -20%
Change [5]: 0%

CC(C)(CCCOc1ccc(S(=O)(=O)c2ccc(OCCCC(C)(C)C(=O)O)cc2)cc1)C(=O)O
Change [1]: 10%
Change [6]: 26%
Change [4]: 0%
Change [7]: 0%
Change [5]: 0%

CC(C)(CCCOc1ccc(OCCCC(C)(C)C(=O)O)c(-c2ccc(Cl)cc2Cl)c1)C(=O)O
Change [1]: 0%
Change [6]: 64%
Change [4]: -20%
Change [7]: -54%
Change [5]: -45%

CC(C)(CCCOc1ccc(OCCCC(C)(C)C(=O)OCc2cccnc2)c(-c2ccccc2)c1)C(=O)OCc1cccnc1
Change [1]: 19%
Change [6]: 594%
Change [4]: 0%
Change [7]: 0%
Change [5]: 63%

COC(=O)C(C)(C)CCCOc1cc(OCCCC(C)(C)C(=O)OC)cc(-c2ccccc2)c1
Change [1]: 13%
Change [6]: 0%
Change [4]: 0%
Change [7]: -42%
Change [5]: -41%

COC(=O)c1ccc(OCCCC(C)(C)C(=O)OC)cc1OCCCC(C)(C)C(=O)OC
Change [1]: 0%
Change [6]: 0%
Change [4]: 0%
Change [7]: 0%
Change [5]: 0%

CC(C)(CCCOc1ccc(OCCCC(C)(C)C(=O)O)c(S(=O)(=O)c2ccccc2)c1)C(=O)O
Change [1]: 10%
Change [6]: 303%
Change [4]: 35%
Change [7]: -53%
Change [5]: -32%

COC(=O)C(C)(C)CCCOc1ccc(OCCCC(C)(C)C(=O)OC)c(C=O)c1
Change [1]: 9%
Change [6]: 217%
Change [4]: 0%
Change [7]: -20%
Change [5]: 0%

CC(C)(CCCOc1ccc(OCCCC(C)(C)C(=O)O)c(C(F)(F)F)c1)C(=O)O
Change [1]: 39%
Change [6]: 674%
Change [4]: 0%
Change [7]: -45%
Change [5]: 0%

CC(C)(CCOc1ccc(OCCC(C)(C)C(=O)O)cc1)C(=O)O
Change [1]: 40%
Change [3]: 370%
Change [4]: 0%
Change [5]: -33%

COC(=O)C(C)(C)CCCOc1ccc(OCCCC(C)(C)C(=O)OC)c(OC)c1
Change [1]: 30%
Change [3]: 566%
Change [4]: 0%
Change [7]: -31%
Change [5]: -26%

CCOC(=O)C(C)(C)CCCCCCOc1ccc(OCCCCCCC(C)(C)C(=O)OCC)cc1
Change [1]: 0%
Change [6]: 0%
Change [4]: 0%
Change [7]: -29%
Change [5]: -26%

CC(C)(CCCOc1ccc(OCCCC(C)(C)C(=O)O)c(C(=O)O)c1)C(=O)O
Change [1]: 0%
Change [3]: 0%
Change [4]: 0%
Change [7]: -17%
Change [5]: 0%

COC(=O)C(C)(C)CCCOc1ccc(C(C)(C)c2ccc(OCCCC(C)(C)C(=O)OC)cc2)cc1
Change [1]: 0%
Change [6]: 0%
Change [4]: 0%
Change [7]: 0%
Change [5]: 0%

CC(C)(Oc1cccc(OC(C)(C)C(=O)O)c1)C(=O)O
Change [1]: 0%
Change [2]: 0%
Change [6]: 0%
Change [4]: 0%
Change [5]: 0%

COC(=O)C(C)(C)CCCCCOc1ccccc1OCCCCCC(C)(C)C(=O)OC
Change [1]: 11%
Change [6]: 276%
Change [4]: 140%
Change [7]: -19%
Change [5]: 0%

CC(C)(CCCOc1ccc(OCCCC(C)(C)C(=O)O)c(CO)c1)C(=O)O
Change [1]: 9%
Change [2]: 0%
Change [6]: 319%
Change [4]: 18%
Change [5]: 40%

COC(=O)C(C)(C)CCCOc1ccc(OCCCC(C)(C)C(=O)OC)c(-c2nnco2)c1
Change [1]: 11%
Change [6]: 31%
Change [4]: 0%
Change [7]: -33%
Change [5]: -26%
